# Assay results gathered from unrelated publications.
# Compare with care: the assays were run in different laboratories.
# Target: Rho-associated protein kinase 1 (ROCK1, Homo sapiens, UniProt Q13464)
Compound,read-out,technique,tested at,remaining binding [%]
C[C@H]1CCN(c2nccc(-c3cnn4ncccc34)n2)C1,binding,,1 µM,81
O=C(c1ccc(Nc2ncc(Cl)c(-c3cc4ccccc4s3)n2)cc1)N1CCC(N2CCCC2)CC1,binding,competition with immobilised ligand,1 µM,4.5
C[C@H](c1ccnc(Nc2nc3ccc(-c4cc(N(C)C)ncn4)cc3[nH]2)c1)N1CCN(C(=O)CC(F)(F)F)CC1,cell-free assay,competition with immobilised ligand,0.1 µM,100
N[C@H]1CCN(c2nccc(-c3cnn4ncccc34)n2)C1,binding,,1 µM,73
CC(=O)c1c(NS(C)(=O)=O)c2cc(-c3ccc(Cl)cc3)c(-c3ccc(Cl)cc3Cl)nc2n(C)c1=O,cell-free assay,competition with immobilised ligand,1 µM,85
COc1ccnn2ncc(-c3ccnc(N(C)C)n3)c12,binding,,1 µM,93
CCCOc1ccc([C@H]2[C@H](C(=O)O)[C@@H](c3ccc4c(c3)OCO4)CN2CC(=O)Nc2c(CC)cccc2CC)cc1,cell-free assay,competition with immobilised ligand,1 µM,65
c1cncc(-c2cccc(Nc3nccc(NC4CCCCC4)n3)c2)c1,binding,competition with immobilised ligand,10 µM,10
O=C(c1ccc(Nc2nccc(-c3cc4ccccc4s3)n2)cc1)N1CCC(N2CCCC2)CC1,binding,competition with immobilised ligand,1 µM,7.4
N#Cc1ccc(Nc2ccc3[nH]c(=O)[nH]c3c2)c(Cl)c1,cell-free assay,competition with immobilised ligand,1 µM,100
C[C@@H](c1ccc(-n2cnc3c(N)ncnc32)cc1)N1CCc2nn(C)c(Cc3ccccc3)c2C1=O,binding,competition with immobilised ligand,0.1 µM,85
O=C(O)c1cc(-c2ccc(C3CCNCC3)cc2)c2ccc(-c3ccc(C(F)(F)F)cc3)cc2c1,cell-free assay,competition with immobilised ligand,1 µM,100
CN(CCCC(F)(F)F)c1nccc(-c2cnn3ncccc23)n1,binding,,1 µM,100
O=C(NCC1CCOCC1)c1n[nH]cc1NC(=O)c1c(F)cccc1F,binding,competition with immobilised ligand,1 µM,83
F[C@@H]1CCN(c2nccc(-c3cnn4ncccc34)n2)C1,binding,,1 µM,100
C=CC(=O)N1CCC(C(=O)NCC(=O)N2CCN(c3nc(-c4cnc(N)nc4C(F)F)nc(N4CCOCC4)n3)CC2)CC1,binding,competition with immobilised ligand,1 µM,100
O=C(NCCCN1CCOCC1)c1ccc(Nc2nccc(-c3cc4ccccc4s3)n2)cc1,binding,competition with immobilised ligand,1 µM,54
COc1cnc(Nc2cccc(S(N)(=O)=O)c2)nc1N1CCN(c2ccccc2)CC1,binding,competition with immobilised ligand,1 µM,78
CO[C@H]1CC[C@H](CNc2ccc(S(=O)(=O)NC(=O)c3ccc(N4CCN(CC5=C(c6ccc(Cl)cc6)CC(C)(C)CC5)CC4)cc3Oc3cnc4[nH]ccc4c3)cc2[N+](=O)[O-])CC1,cell-free assay,competition with immobilised ligand,1 µM,70
CN(C)c1nccc(-c2cnn3ncccc23)n1,binding,,1 µM,100
C[C@H](c1ccc(F)cc1)N(Cc1cccc(C(=O)O)c1)C(=O)c1cnc2ccccc2c1,cell-free assay,competition with immobilised ligand,1 µM,100
CC1CCCN1c1nccc(-c2cnn3ncccc23)n1 (stereo not shown),binding,,1 µM,100
